Where “and” joins values, the source holds several entries; their conditions need not be identical. Equal values may be shown once. Read-outs that look alike come from different tables or passages of the source. Each block holds one compound with its values, some of them ahead of it.
What was measured:
[1] = test system: PSMA+ PC3 PIP and PSMA– PC3 flu xenografts; type: in vivo, mice; conditions: for PIP:blood ratio / PIP:flu ratio / PIP:kidney ratio / PIP:muscle ratio / biodistribution, PC-3 PIP tumor / biodistribution, PC-3 flu tumor / biodistribution, bladder / biodistribution, blood / biodistribution, bone / biodistribution, fat / biodistribution, heart / biodistribution, kidney / biodistribution, large intestine / biodistribution, liver / biodistribution, lung / biodistribution, muscle / biodistribution, pancreas / biodistribution, small intestine / biodistribution, spleen / biodistribution, stomach: tumor bearing mice
[2] = test system: PSMA+ PC3 PIP and PSMA– PC3 flu tumor xenografts; assay: Small animal PET or PET/CT imaging of tumor bearing mice; type: in vivo
[3] = target: PSMA (Homo sapiens, UniProt Q04609); assay: PSMA inhibitory activity, fluorescence-based Amplex red glutamic acid; type: biochemical; conditions: for Ki: LNCaP cell lysates, 4 µM NAAG, Cheng-Prusoff conversion
In short: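 LNCaP cell lysate was incubated with the test compound and NAAG substrate for 120 min. Glutamate released by NAAG hydrolysis was detected by a further 60 min incubation with Amplex red glutamic acid working solution, then fluorescence was read at excitation 490 nm and emission 642 nm. IC50 was taken from semilog inhibition curves and converted to Ki by Cheng-Prusoff. Assays were run in triplicate.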

Sequence of PSMA (Q04609 whole entry): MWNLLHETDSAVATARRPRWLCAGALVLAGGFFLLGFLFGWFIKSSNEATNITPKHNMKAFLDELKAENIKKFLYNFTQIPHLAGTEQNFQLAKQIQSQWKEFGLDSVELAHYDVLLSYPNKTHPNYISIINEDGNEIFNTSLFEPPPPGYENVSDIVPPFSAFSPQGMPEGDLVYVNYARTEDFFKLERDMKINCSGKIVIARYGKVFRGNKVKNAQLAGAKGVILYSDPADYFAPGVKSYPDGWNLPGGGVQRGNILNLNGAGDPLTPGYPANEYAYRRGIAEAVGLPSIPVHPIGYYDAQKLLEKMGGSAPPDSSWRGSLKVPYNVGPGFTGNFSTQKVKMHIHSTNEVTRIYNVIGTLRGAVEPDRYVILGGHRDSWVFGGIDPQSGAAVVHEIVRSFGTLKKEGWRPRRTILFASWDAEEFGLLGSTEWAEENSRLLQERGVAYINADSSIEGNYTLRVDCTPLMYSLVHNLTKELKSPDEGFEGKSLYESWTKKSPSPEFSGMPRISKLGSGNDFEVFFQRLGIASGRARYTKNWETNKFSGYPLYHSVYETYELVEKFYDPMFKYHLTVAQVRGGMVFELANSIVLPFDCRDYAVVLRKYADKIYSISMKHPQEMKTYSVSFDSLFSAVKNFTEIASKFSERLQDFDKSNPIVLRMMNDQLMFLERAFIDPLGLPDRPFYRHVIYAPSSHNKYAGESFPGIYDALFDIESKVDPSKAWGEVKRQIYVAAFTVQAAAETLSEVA

SMILES: O=C(O)CCC(OC(=O)NC(CCCCNC(=O)c1ccc(Br)cc1[18F])C(=O)O)C(=O)O (stereo not shown) [[^18F]23, 4-Bromo-2-[^18F]fluorobenzoyllysineoxypentanedioic acid (OPA) carbamate]
PIP:blood ratio ([1]; 0.5 h postinjection): 13 and 13.5
PIP:flu ratio ([1]; 0.5 h postinjection): 28.7
PIP:kidney ratio ([1]; 0.5 h postinjection): 0.5
PIP:muscle ratio ([1]; 0.5 h postinjection): 93 and 93.3
biodistribution, PC-3 PIP tumor ([1]; 0.5 h postinjection): 63 % ID/g and 63.4 ± 7.16 % ID/g
biodistribution, PC-3 flu tumor ([1]; 0.5 h postinjection): 2.21 ± 0.19 % ID/g
biodistribution, bladder ([1]; 0.5 h postinjection): 2.84 ± 0.65 % ID/g
biodistribution, blood ([1]; 0.5 h postinjection): 4.69 ± 0.33 % ID/g
biodistribution, bone ([1]; 0.5 h postinjection): 0.89 ± 0.14 % ID/g
biodistribution, fat ([1]; 0.5 h postinjection): 1.02 ± 0.12 % ID/g
biodistribution, heart ([1]; 0.5 h postinjection): 1.72 ± 0.31 % ID/g
biodistribution, kidney ([1]; 0.5 h postinjection): 135 ± 23.0 % ID/g
biodistribution, large intestine ([1]; 0.5 h postinjection): 1.35 ± 0.35 % ID/g
biodistribution, liver ([1]; 0.5 h postinjection): 15.5 ± 1.57 % ID/g
biodistribution, lung ([1]; 0.5 h postinjection): 4.59 ± 0.78 % ID/g
biodistribution, muscle ([1]; 0.5 h postinjection): 0.68 ± 0.07 % ID/g
biodistribution, pancreas ([1]; 0.5 h postinjection): 1.45 ± 0.15 % ID/g
biodistribution, small intestine ([1]; 0.5 h postinjection): 1.51 ± 0.71 % ID/g
biodistribution, spleen ([1]; 0.5 h postinjection): 19.9 ± 7.80 % ID/g
biodistribution, stomach ([1]; 0.5 h postinjection): 1.08 ± 0.07 % ID/g
PIP:blood ratio ([1]; 1 h postinjection): 40 and 40.3
PIP:flu ratio ([1]; 1 h postinjection): 69.4
PIP:kidney ratio ([1]; 1 h postinjection): 0.5
PIP:muscle ratio ([1]; 1 h postinjection): 208 and 208.1
biodistribution, PC-3 PIP tumor ([1]; 1 h postinjection): 64.5 ± 7.71 % ID/g
biodistribution, PC-3 flu tumor ([1]; 1 h postinjection): 0.93 ± 0.19 % ID/g
biodistribution, bladder ([1]; 1 h postinjection): 5.11 ± 3.57 % ID/g
biodistribution, blood ([1]; 1 h postinjection): 1.60 ± 1.17 % ID/g
biodistribution, bone ([1]; 1 h postinjection): 0.48 ± 0.17 % ID/g
biodistribution, fat ([1]; 1 h postinjection): 0.79 ± 0.74 % ID/g
biodistribution, heart ([1]; 1 h postinjection): 0.79 ± 0.14 % ID/g
biodistribution, kidney ([1]; 1 h postinjection): 139 ± 23.7 % ID/g
biodistribution, large intestine ([1]; 1 h postinjection): 0.71 ± 0.35 % ID/g
biodistribution, liver ([1]; 1 h postinjection): 11.9 ± 2.95 % ID/g
biodistribution, lung ([1]; 1 h postinjection): 2.62 ± 0.30 % ID/g
biodistribution, muscle ([1]; 1 h postinjection): 0.31 ± 0.05 % ID/g
biodistribution, pancreas ([1]; 1 h postinjection): 0.80 ± 0.21 % ID/g
biodistribution, small intestine ([1]; 1 h postinjection): 1.67 ± 0.70 % ID/g
biodistribution, spleen ([1]; 1 h postinjection): 9.62 ± 5.53 % ID/g
biodistribution, stomach ([1]; 1 h postinjection): 0.67 ± 0.18 % ID/g
PIP:blood ratio ([1]; 2 h postinjection): 148 and 147.6
PIP:flu ratio ([1]; 2 h postinjection): 233.4
PIP:kidney ratio ([1]; 2 h postinjection): 0.7
PIP:muscle ratio ([1]; 2 h postinjection): 643 and 643.1
biodistribution, PC-3 PIP tumor ([1]; 2 h postinjection): 90.0 ± 13.6 % ID/g
biodistribution, PC-3 flu tumor ([1]; 2 h postinjection): 0.39 ± 0.01 % ID/g
biodistribution, bladder ([1]; 2 h postinjection): 4.22 ± 1.58 % ID/g
biodistribution, blood ([1]; 2 h postinjection): 0.61 ± 0.41 % ID/g
biodistribution, bone ([1]; 2 h postinjection): 0.20 ± 0.03 % ID/g
biodistribution, fat ([1]; 2 h postinjection): 0.88 ± 0.80 % ID/g
biodistribution, heart ([1]; 2 h postinjection): 0.35 ± 0.07 % ID/g
biodistribution, kidney ([1]; 2 h postinjection): 127 ± 37.1 % ID/g
biodistribution, large intestine ([1]; 2 h postinjection): 0.51 ± 0.30 % ID/g
biodistribution, liver ([1]; 2 h postinjection): 6.42 ± 1.06 % ID/g
biodistribution, lung ([1]; 2 h postinjection): 1.21 ± 0.14 % ID/g
biodistribution, muscle ([1]; 2 h postinjection): 0.14 ± 0.02 % ID/g
biodistribution, pancreas ([1]; 2 h postinjection): 0.37 ± 0.07 % ID/g
biodistribution, small intestine ([1]; 2 h postinjection): 0.52 ± 0.17 % ID/g
biodistribution, spleen ([1]; 2 h postinjection): 5.69 ± 2.14 % ID/g
biodistribution, stomach ([1]; 2 h postinjection): 0.67 ± 0.72 % ID/g
PIP:blood ratio ([1]; 4 h postinjection): 240 and 240.1
PIP:flu ratio ([1]; 4 h postinjection): 461.5
PIP:kidney ratio ([1]; 4 h postinjection): 1.4
PIP:muscle ratio ([1]; 4 h postinjection): 792 and 791.9
biodistribution, PC-3 PIP tumor ([1]; 4 h postinjection): 74 % ID/g and 74.4 ± 9.19 % ID/g
biodistribution, PC-3 flu tumor ([1]; 4 h postinjection): 0.16 ± 0.03 % ID/g
biodistribution, bladder ([1]; 4 h postinjection): 3.30 ± 3.03 % ID/g
biodistribution, blood ([1]; 4 h postinjection): 0.31 ± 0.09 % ID/g
biodistribution, bone ([1]; 4 h postinjection): 0.09 ± 0.05 % ID/g
biodistribution, fat ([1]; 4 h postinjection): 0.53 ± 0.27 % ID/g
biodistribution, heart ([1]; 4 h postinjection): 0.14 ± 0.08 % ID/g
biodistribution, kidney ([1]; 4 h postinjection): 54.5 ± 22.2 % ID/g
biodistribution, large intestine ([1]; 4 h postinjection): 0.81 ± 0.15 % ID/g
biodistribution, liver ([1]; 4 h postinjection): 2.95 ± 1.97 % ID/g
biodistribution, lung ([1]; 4 h postinjection): 0.58 ± 0.32 % ID/g
biodistribution, muscle ([1]; 4 h postinjection): 0.09 ± 0.07 % ID/g
biodistribution, pancreas ([1]; 4 h postinjection): 0.13 ± 0.03 % ID/g
biodistribution, small intestine ([1]; 4 h postinjection): 0.23 ± 0.05 % ID/g
biodistribution, spleen ([1]; 4 h postinjection): 1.68 ± 1.03 % ID/g
biodistribution, stomach ([1]; 4 h postinjection): 0.12 ± 0.07 % ID/g
tumor/kidney ratio ([1]; at 2–4 h): approximately 1
PSMA– PC3 flu tumor uptake ([1]; mouse, in vivo): no specific uptake
defluorination in vivo (from bone uptake) ([1]; mouse, in vivo): lack of significant defluorination in vivo
PSMA+ PC3 PIP tumor uptake on small animal PET imaging ([2]; male SCID mice with PSMA+ PC3 PIP and PSMA– PC3 flu xenografts): Intense and selective radiotracer uptake
uptake in salivary glands on imaging ([2]; mouse, in vivo): Neither [^18F]23 nor [^18F]24 demonstrated any uptake in salivary glands

SMILES: O=C(O)CC[C@H](OC(=O)N[C@@H](CCCCNC(=O)c1ccc(F)cc1)C(=O)O)C(=O)O [compound 13, (S)-2-((((S)-1-Carboxy-5-(4-fluorobenzamido)pentyl)-carbamoyl)oxy)pentanedioic Acid]
reduction in binding affinity compared to 9 [3]: 30 fold
Ki ([3]; Ki): 9.2 nM

SMILES: O=C(O)CC[C@H](NC(=O)N[C@@H](CCCCNC(=O)c1ccc(Br)cc1F)C(=O)O)C(=O)O [compound 26, (S)-2-(3-((S)-5-(4-Bromo-2-fluorobenzamido)-1-carboxypentyl)ureido)pentanedioic Acid]
Ki ([3]; Ki): 0.036 nM and 0.04 nM

Next, values leading:

reduction in binding affinity compared to 9 [3]: more than 150 fold
SMILES: O=C(O)CC[C@H](NC(=O)O[C@@H](CCCCNC(=O)c1ccc(F)cc1)C(=O)O)C(=O)O [compound 12, (S)-2-(((((S)-1-Carboxy-5-(4-fluorobenzamido)pentyl)oxy)-carbonyl)amino)pentanedioic Acid]

decrease in potency compared with the corresponding ureas 26 and 27 [3]: < 10 fold
Ki ([3]; Ki): 0.11 nM
SMILES: O=C(O)CC[C@H](OC(=O)N[C@@H](CCCCNC(=O)c1ccc(Br)cc1F)C(=O)O)C(=O)O [compound 23, (S)-2-((((S)-5-(4-Bromo-2-fluorobenzamido)-1-carboxypentyl)carbamoyl)oxy)pentanedioic Acid]

decrease in potency compared with the corresponding ureas 26 and 27 [3]: < 10 fold
Ki [3]: 0.21 nM
SMILES: O=C(O)CC[C@H](OC(=O)N[C@@H](CCCCNC(=O)c1ccc(I)cc1F)C(=O)O)C(=O)O [compound 24]

Ki ([3]; Ki): 0.023 nM and 0.02 nM
SMILES: O=C(O)CC[C@H](NC(=O)N[C@@H](CCCCNC(=O)c1ccc(I)cc1F)C(=O)O)C(=O)O [compound 27, (S)-2-(3-((S)-5-(4-Iodo-2-fluorobenzamido)-1-carboxypentyl)ureido)pentanedioic Acid]

From article PMC4856055 (Journal of medicinal chemistry, 2015)
